# Compound activity (PubChem)
# CAL PDZ FP-1 – blocks peptide binding to the human CAL PDZ domain; AID 602252; inhibition, % at 24.9 µM; purified CAL PDZ, TMR-peptide fluorescence polarization, 1 h; Q9HD26; actives 0.92% (n = 300,000);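 active means mean inhibition of at least 30% with at least half of replicates also reaching 30%; inconclusive means no clear call, values can overlap the other calls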
# SR-BI uptake up – SR-BI HDL lipid transfer activation; activation, % at 12.5 µM; AID 504775; CHO ldlA[mSR-BI] cells, DiI-HDL uptake fluorescence, 3 h; 100 = double the neutral-control signal; actives 0.096% (n = 320,000);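 active means mean replicate activation of at least 60% and every replicate at or above 60%; inconclusive means mean or all-replicate condition met, but not both; inactive means mean below 60% and not all replicates reaching 60%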
#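 Material: SR-BI-overexpressing, LDLR-lacking CHO cells; schedule: compound exposure 3 h, 37 °C; reagent: DiI-labelled HDL at 10 µg/mL final; technique: bottom-read fluorescence, 550/595 nm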
# CAL PDZ FP-2 – blocks peptide binding to human CAL PDZ domain. Q9HD26. purified CAL PDZ, TMR-peptide fluorescence polarization, 1 h. inhibition, % at 20 µM. actives 0.02% (n = 330,000). AID 504414;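 active means highest replicate inhibition of at least 40%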
#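 Material: tagged CAL PDZ protein CerCALP, purified; buffer or medium: sodium phosphate/NaCl buffer pH 7.4 with TCEP, IgG, Thesit; also added: fluorescent TMR peptide probe; schedule: 1 h incubation at room temperature before polarization reading; technique: fluorescence polarization from S- and P-plane intensities, G-factor corrected; control set: unlabelled peptide and DMSO controls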
# SR-BI DiI inh – mouse SR-BI HDL lipid transfer inhibition; AID 488896; actives 0.96% (n = 320,000); Q61009; ldlA[mSR-BI] CHO cells, DiI-HDL uptake fluorescence, 3 h; inhibition, % at 12.5 µM;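 active means mean replicate inhibition of at least 70% and a set share of replicates each scoring 70 or more; inconclusive means meets just one of the two criteria; inactive means fails both criteria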
# dFosB activator – mouse delta FosB homodimer activation | P13346 | purified delta FosB, TAMRA-CDK5 oligo fluorescence polarization; percent of positive-control signal above neutral wells | activation, % at 25 µM | actives 0.99% (n = 340,000) | AID 493131;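 active means mean activation above about 17%, with every replicate also reaching it, limit read from the data, passing the limit was not always enough; inconclusive means only one of the two conditions met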
# Target sequence (P13346 whole entry, looked up): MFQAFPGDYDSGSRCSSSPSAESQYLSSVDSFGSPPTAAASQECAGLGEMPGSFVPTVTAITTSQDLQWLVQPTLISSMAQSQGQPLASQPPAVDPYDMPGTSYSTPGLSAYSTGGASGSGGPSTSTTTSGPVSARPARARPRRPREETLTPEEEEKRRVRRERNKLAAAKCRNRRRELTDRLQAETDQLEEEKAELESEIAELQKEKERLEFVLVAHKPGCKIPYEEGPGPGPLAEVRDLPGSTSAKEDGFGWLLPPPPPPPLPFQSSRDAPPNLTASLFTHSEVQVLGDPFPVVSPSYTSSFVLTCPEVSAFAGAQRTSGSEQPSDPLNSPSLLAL
# Hits are given with their value; n = inactive; u = inconclusive; x = no result shown. This is a sample that favours compounds with a hit; in the whole collection about 2.8% have one here.
SMILES,CAL PDZ FP-1,SR-BI uptake up,CAL PDZ FP-2,SR-BI DiI inh,dFosB activator
COc1ccc(-c2nn(-c3ccccc3)cc2/C=C/C(=O)OCC(=O)Nc2ccc(C#N)cc2)cc1,n,n,n,87.4,n
Nc1cc(=O)[nH]c(SCC(=O)Nc2cc(S(=O)(=O)N3CCCCCC3)ccc2Cl)n1,n,n,n,n,37
O=C(CN1CCN(c2ccccc2)CC1)Nc1cccc([N+](=O)[O-])c1,n,n,n,n,n
Cc1nnc(NC(=O)c2cccc(S(=O)(=O)N3CCc4ccccc43)c2)s1,n,n,n,n,n
Cc1ccc(S(=O)(=O)N2CCN(C(=O)c3c(C)nn(-c4ccccc4)c3Cl)CC2)cc1,n,n,n,n,n
O=C(CCN1C(=O)c2ccccc2S1(=O)=O)Nc1ccc(C(=O)O)cc1,x,n,n,n,n
Cc1cc(S(=O)(=O)NCC(C)C)ccc1OCC(=O)NCc1ccco1,n,n,n,n,n
CSC(=Nc1ccccc1)N=C(SCc1ccccc1)N(C)C,n,n,n,86,n
CC(=O)c1c(C)[nH]c(C(=O)N2c3ccccc3CC2C)c1C (centres undefined),n,n,n,72,n
CC(=O)Nc1sc(/C(C#N)=C\c2cccc(Cl)c2)nc1-c1ccc(C)cc1,n,n,n,82,n
COc1cc(OC)cc(C(=O)OC(C)C(=O)NC2CCCc3ccccc32)c1 (centres undefined),61.2,n,n,n,n
O=C1C=CC(c2ccccc2)(c2ccccc2)CC1,38,n,n,n,n
COCCCn1c(=O)c2sccc2n2c(CCCC(=O)NCc3ccc(F)cc3)nnc12,n,n,n,n,n
O=[N+]([O-])c1ccc(N/N=C/c2ccc(O)c(O)c2O)c(S(=O)(=O)N2CCOCC2)c1,n,n,x,108,n
O=C(N/N=C/c1cccc([N+](=O)[O-])c1)c1cccc2cc[nH]c12,n,n,n,n,n
NC(=O)Cn1cnc2c(nnn2-c2cccc(Cl)c2)c1=O,n,n,n,n,n
Cc1noc(C)c1NC(=O)Nc1cccc2c1O[C@@H](CN(C)C(=O)Nc1ccc3c(c1)OCO3)[C@@H](C)CN([C@H](C)CO)C2=O,n,x,n,x,n
Cc1ccc2nc(N(CCCN(C)C)C(=O)CN3C(=O)c4ccccc4C3=O)sc2c1,n,x,n,x,u
Cn1c(=O)c(=O)n(C)c2cc(S(=O)(=O)CCC(=O)Nc3ccc(F)cc3)ccc21,n,n,n,n,n
CC(=O)Nc1ccc(NC(=O)c2cccc(C(=O)OC(C)C)n2)cc1,n,n,n,n,n
CCOc1ccccc1NC(=S)N1CCN(c2ccccc2F)CC1,n,n,n,n,n
COc1cccc(-c2sc3cc(OC)c(OC)cc3c2-c2ccc(OCCN3CCCCC3)cc2)c1,n,n,n,n,34
CCn1cc(/C=C(\NC(=O)c2ccccc2F)C(=O)NCCN2CCOCC2)c2ccccc21,n,n,n,n,n
CCOC(=O)C1=C(CN2CCN(C(=O)c3ccco3)CC2)NC(=O)NC1c1ccc(Cl)cc1 (centres undefined),n,n,n,n,n
CCN1CCSc2ccc(C(=O)Nc3ccc(NC(C)=O)cc3)cc21,n,n,n,80.0,n
SMILES,CAL PDZ FP-1,SR-BI uptake up,CAL PDZ FP-2,SR-BI DiI inh,dFosB activator
COc1ccc(C(=O)NCC(=O)OCC(=O)c2ccc(Cl)cc2)cc1OC,34,n,n,n,n
CC(O)(P(=O)(O)O)P(=O)(O)O,n,n,n,n,n
COc1ccc(NS(=O)(=O)c2ccc(O)c(C(=O)OCC(=O)N3CCCCC3)c2)cc1,39,n,n,n,n
Nc1nc(-c2ccccc2)c(N=Nc2ccc(Cl)cc2)s1,n,n,n,86,n
NC(=O)Cn1cc(/C=N\NS(=O)(=O)c2ccc(F)cc2)c2ccccc21,35,n,n,n,n
COc1ccc(/C=C/C(=O)NC(=S)Nc2ccc(S(=O)(=O)N=C(N)N)cc2)cc1OC,n,286,n,n,63
CN(C(=O)CSc1cn(CC(=O)N2CCOCC2)c2ccccc12)c1ccccc1,35,n,n,n,n
COc1ccc(S(=O)(=O)N2CC(C)OC(C)C2)cc1C(=O)N1CCCCC1 (centres undefined),n,n,n,n,n
Cn1c(SCC(=O)Nc2cccc(F)c2)nc2c(c1=O)SCC2,n,n,n,n,n
COc1ccc(N2CCN(c3nc4c(c(=O)n(C)c(=O)n4C)n3CCCc3ccccc3)CC2)cc1,n,373,n,n,n
Cc1cccc(NC(=O)CN2C(=O)COc3ccc(Cl)cc32)c1,n,n,n,n,n
COC(=O)c1cc(NC(C)=O)ccc1N1CCOCC1,n,n,n,n,n
COc1ccc([C@H]2/C=C\CN(C(=O)c3ccc(C)cc3)[C@@H](C)C(=O)N2Cc2ccc(F)cc2)cc1,n,n,n,n,n
O=C(NCCSc1ccccn1)c1ccc(Cl)cc1Cl,33,n,n,n,n
COc1cccc(OCC(=O)Nc2cc(Cl)ccc2Oc2ccccc2)c1,n,n,n,87,n
Nc1nonc1-n1nnc(C(=O)N/N=C/c2cccs2)c1-c1ccc2c(c1)OCO2,n,n,n,n,n
O=C(COC(=O)c1cccc(OC(F)F)c1)NC1CCCC1,42,n,x,n,n
COc1ccc([C@H]2/C=C\CN(Cc3ccc(N(C)C)cc3)[C@@H](C)C(=O)N2Cc2ccc(F)cc2)cc1,n,n,n,n,n
CCCNC(=S)N1CCN(c2nc(C)nc3sc4c(c23)CCCC4)CC1,n,n,n,73,n
CNC(=O)C(=O)N/N=C/c1cccnc1,n,n,n,n,n
O=C(CCS(=O)(=O)c1cccs1)Nc1ccc(C(=O)NCc2ccccc2)cc1,n,n,x,n,n
CSc1cc(CS(=O)(=O)c2ccccc2)nc(-c2ccccc2)n1,79,n,n,n,n
CCC/C(O)=C1\C(=O)CC(C)(C)CC1=Nc1ccc(OC)cc1OC,60,n,n,n,n
Cc1nn(CC(=O)NCCCN2CCCCC2)c(=O)c2cccn12,n,n,n,n,n
COc1ccccc1CNC(=S)NCc1ccc(F)cc1,n,n,n,n,n
SMILES,CAL PDZ FP-1,SR-BI uptake up,CAL PDZ FP-2,SR-BI DiI inh,dFosB activator
CCC(CC)C(=O)Nc1cc(C(=O)OC)ccc1C(=O)OC,n,67,n,n,n
COc1ccc(C(=O)N/N=C/c2c(C)nn(-c3ccccc3)c2OC)cc1,n,n,n,71.2,n
COc1ccc(OC)c(NC(=O)/C=C/c2ccccc2[N+](=O)[O-])c1,n,n,n,86.0,n
O=C(O)Cc1sc(-c2ccc(Cl)cc2)nc1-c1ccccc1,54,n,n,n,n
COc1cc(/C=N/n2c(C)nc3ccccc3c2=O)ccc1O,n,507,n,n,n
O=C(COc1ccc(Br)cc1)Nc1ccc(NC(=O)c2ccccc2)cc1,n,n,n,n,25
Cc1ccc(SCc2c(C(=O)N/N=C/c3ccoc3)nnn2-c2nonc2N)cc1,n,n,n,n,n
